Legend:
Type in all cases: functional
Settings in all cases: route intraperitoneal, in the assay text read “ip” for “po”
[1] = tested on: Mus musculus; experiment: Inhibition of haloperidol-induced catalepsy in Swiss albino mouse assessed as time elapsed until release of forepaw from bar at 100 mg/kg, […] 30 min prior to haloperidol challenge measured after 60 mins by bar test
Procedure, shortened: (§1)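 Adult male pathogen-free Swiss albino mice (18–25 g), n = 5 per group, each used once. Compounds at 100 mg/kg i.p. were given as a suspension in 0.5% gum acacia 30 min before haloperidol 5 mg/kg i.p. Forepaws were placed on a horizontal bar 9 cm high, and descent time was recorded every 30 min for 3 h. Testing ran at 23 ± 1 °C under 20 lux. Values are mean ± S.E.M.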

[2] = tested on: Mus musculus; experiment: Inhibition of haloperidol-induced catalepsy in Swiss albino mouse assessed as time elapsed until release of forepaw from bar at 100 mg/kg, […] 30 min prior to haloperidol challenge measured after 30 mins by bar test; procedure, shortened: as §1
[3] = tested on: Mus musculus; experiment: Inhibition of haloperidol-induced catalepsy in Swiss albino mouse assessed as time elapsed until release of forepaw from bar at 100 mg/kg, […] 30 min prior to haloperidol challenge measured after 90 mins by bar test; procedure, shortened: as §1
[4] = tested on: Mus musculus; experiment: Inhibition of haloperidol-induced catalepsy in Swiss albino mouse assessed as time elapsed until release of forepaw from bar at 100 mg/kg, […] 30 min prior to haloperidol challenge measured after 120 mins by bar test; procedure, shortened: as §1
[5] = tested on: Mus musculus; experiment: Inhibition of haloperidol-induced catalepsy in Swiss albino mouse assessed as time elapsed until release of forepaw from bar at 100 mg/kg, […] 30 min prior to haloperidol challenge measured after 150 mins by bar test; procedure, shortened: as §1
[6] = tested on: Mus musculus; experiment: Inhibition of haloperidol-induced catalepsy in Swiss albino mouse assessed as time elapsed until release of forepaw from bar at 100 mg/kg, […] 30 min prior to haloperidol challenge measured after 180 mins by bar test; procedure, shortened: as §1
[7] = tested on: Mus musculus; experiment: Inhibition of haloperidol-induced catalepsy in Swiss albino mouse at 100 mg/kg, […] 30 min prior to haloperidol challenge by bar test relative to haloperidol control
Procedure, shortened: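 Mice received compound at 100 mg/kg i.p. (in 0.5% gum acacia) 30 min before haloperidol 5 mg/kg i.p., n = 5. The bar test was run every 30 min over 3 h, and descent times were summed as CDT [3 h]. Haloperidol CDT minus vehicle CDT was set as 100% catalepsy, and % inhibition was calculated against it.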

Structure (SMILES): COc1ccc(NC(=S)Nc2ncnc3c2sc(=S)n3-c2ccccc2)cc1
- Catalepsy time (forepaw descent time) [1]: 1.1 min
- descent time [2]: 1.17 min
- catalepsy descent time [3]: 1.72 min
- catalepsy descent time [4]: 2.63 min
- Time to forepaw release from bar [5]: 2.87 min
- Catalepsy duration (time to release forepaw from bar) [6]: 2.22 min
- inhibition (INH) [7]: 43.1%

Structure (SMILES): CCn1c(=S)sc2c(NC(=O)Nc3ccc(Cl)cc3)ncnc21
- Catalepsy time (forepaw descent time) [1]: 2.88 min
- descent time [2]: 1.07 min
- catalepsy descent time [3]: 2.72 min
- catalepsy descent time [4]: 2.53 min
- Time to forepaw release from bar [5]: 3.77 min
- Catalepsy duration (time to release forepaw from bar) [6]: 4.12 min
- inhibition (INH) [7]: 64.1%

Structure (SMILES): N[C@@H](Cc1ccc(O)c(O)c1)C(=O)O [LEVODOPA]
- Catalepsy time (forepaw descent time) [1]: 0.633 min
- descent time [2]: 0.317 min
- catalepsy descent time [3]: 1.43 min
- catalepsy descent time [4]: 1.47 min
- Time to forepaw release from bar [5]: 1.42 min
- Catalepsy duration (time to release forepaw from bar) [6]: 1.8 min
- inhibition (INH) [7]: 25.1%

Structure (SMILES): CCn1c(=S)sc2c(NC(=O)Nc3ccccc3[N+](=O)[O-])ncnc21
- Catalepsy time (forepaw descent time) [1]: 2.8 min
- descent time [2]: 1.7 min
- catalepsy descent time [3]: 3.48 min
- catalepsy descent time [4]: 3.3 min
- Time to forepaw release from bar [5]: 3.75 min
- Catalepsy duration (time to release forepaw from bar) [6]: 3.8 min
- inhibition (INH) [7]: 70.9%

Structure (SMILES): CCn1c(=S)sc2c(NC(=O)Nc3ccc([N+](=O)[O-])cc3)ncnc21
- Catalepsy time (forepaw descent time) [1]: 2.33 min
- descent time [2]: 1.67 min
- catalepsy descent time [3]: 3.23 min
- catalepsy descent time [4]: 3.53 min
- Time to forepaw release from bar [5]: 3.5 min
- Catalepsy duration (time to release forepaw from bar) [6]: 3.85 min
- inhibition (INH) [7]: 68.1%

Structure (SMILES): O=C(Nc1ccc(Cl)cc1)Nc1ncnc2c1sc(=S)n2-c1ccccc1
- Catalepsy time (forepaw descent time) [1]: 2.95 min
- descent time [2]: 1.27 min
- catalepsy descent time [3]: 2.32 min
- catalepsy descent time [4]: 3.42 min
- Time to forepaw release from bar [5]: 3.43 min
- Catalepsy duration (time to release forepaw from bar) [6]: 4.03 min
- inhibition (INH) [7]: 65.3%

Structure (SMILES): O=C(Nc1ccccc1F)Nc1ncnc2c1sc(=S)n2-c1ccccc1
- Catalepsy time (forepaw descent time) [1]: 2.1 min
- descent time [2]: 1.38 min
- catalepsy descent time [3]: 2.77 min
- catalepsy descent time [4]: 2.35 min
- Time to forepaw release from bar [5]: 2.53 min
- Catalepsy duration (time to release forepaw from bar) [6]: 2.63 min
- inhibition (INH) [7]: 51.2%

Structure (SMILES): S=C(Nc1ccc(Cl)cc1)Nc1ncnc2c1sc(=S)n2-c1ccccc1
- Catalepsy time (forepaw descent time) [1]: 2.45 min
- descent time [2]: 0.967 min
- catalepsy descent time [3]: 2.55 min
- catalepsy descent time [4]: 2.8 min
- Time to forepaw release from bar [5]: 3.48 min
- Catalepsy duration (time to release forepaw from bar) [6]: 4.47 min
- inhibition (INH) [7]: 62.6%

Structure (SMILES): CCn1c(=S)sc2c(NC(=O)Nc3ccccc3F)ncnc21
- Catalepsy time (forepaw descent time) [1]: 1.98 min
- descent time [2]: 1.12 min
- catalepsy descent time [3]: 2.3 min
- catalepsy descent time [4]: 2.88 min
- Time to forepaw release from bar [5]: 3.1 min
- Catalepsy duration (time to release forepaw from bar) [6]: 2.95 min
- inhibition (INH) [7]: 53.4%

Structure (SMILES): S=C(Nc1ccccc1Cl)Nc1ncnc2c1sc(=S)n2-c1ccccc1
- Catalepsy time (forepaw descent time) [1]: 1.93 min
- descent time [2]: 1.07 min
- catalepsy descent time [3]: 3.08 min
- catalepsy descent time [4]: 2.63 min
- Time to forepaw release from bar [5]: 4.02 min
- Catalepsy duration (time to release forepaw from bar) [6]: 3.97 min
- inhibition (INH) [7]: 62.6%

Structure (SMILES): Fc1ccc(NC(=S)Nc2ncnc3c2sc(=S)n3-c2ccccc2)cc1
- Catalepsy time (forepaw descent time) [1]: 2.15 min
- descent time [2]: 1.25 min
- catalepsy descent time [3]: 2.75 min
- catalepsy descent time [4]: 3.25 min
- Time to forepaw release from bar [5]: 3.63 min
- Catalepsy duration (time to release forepaw from bar) [6]: 3.33 min
- inhibition (INH) [7]: 61.3%

Structure (SMILES): O=C(Nc1ccc([N+](=O)[O-])cc1)Nc1ncnc2c1sc(=S)n2-c1ccccc1
- Catalepsy time (forepaw descent time) [1]: 1.32 min
- descent time [2]: 0.883 min
- catalepsy descent time [3]: 1.98 min
- catalepsy descent time [4]: 2.08 min
- Time to forepaw release from bar [5]: 3.18 min
- Catalepsy duration (time to release forepaw from bar) [6]: 3.93 min
- inhibition (INH) [7]: 49.7%

Structure (SMILES): O=C(Nc1ccccc1)Nc1ncnc2c1sc(=S)n2-c1ccccc1
- Catalepsy time (forepaw descent time) [1]: 2.13 min
- descent time [2]: 0.75 min
- catalepsy descent time [3]: 1.63 min
- catalepsy descent time [4]: 2.23 min
- Time to forepaw release from bar [5]: 3.33 min
- Catalepsy duration (time to release forepaw from bar) [6]: 3.25 min
- inhibition (INH) [7]: 49.5%

Structure (SMILES): CCn1c(=S)sc2c(NC(=O)Nc3ccc(OC)cc3)ncnc21
- Catalepsy time (forepaw descent time) [1]: 1.85 min
- descent time [2]: 1.28 min
- catalepsy descent time [3]: 1.9 min
- catalepsy descent time [4]: 2.02 min
- Time to forepaw release from bar [5]: 2.3 min
- Catalepsy duration (time to release forepaw from bar) [6]: 2.38 min
- inhibition (INH) [7]: 43.3%

Structure (SMILES): O=[N+]([O-])c1ccc(NC(=S)Nc2ncnc3c2sc(=S)n3-c2ccccc2)cc1
- Catalepsy time (forepaw descent time) [1]: 1.88 min
- descent time [2]: 0.967 min
- catalepsy descent time [3]: 2.18 min
- catalepsy descent time [4]: 2.45 min
- Time to forepaw release from bar [5]: 2.68 min
- Catalepsy duration (time to release forepaw from bar) [6]: 2.65 min
- inhibition (INH) [7]: 47.5%

Structure (SMILES): S=C(Nc1ccccc1)Nc1ncnc2c1sc(=S)n2-c1ccccc1
- Catalepsy time (forepaw descent time) [1]: 0.967 min
- descent time [2]: 1.1 min
- catalepsy descent time [3]: 1.25 min
- catalepsy descent time [4]: 3.2 min
- Time to forepaw release from bar [5]: 3.6 min
- Catalepsy duration (time to release forepaw from bar) [6]: 3.62 min
- inhibition (INH) [7]: 51%

Structure (SMILES): O=[N+]([O-])c1ccccc1NC(=S)Nc1ncnc2c1sc(=S)n2-c1ccccc1
- Catalepsy time (forepaw descent time) [1]: 1.15 min
- descent time [2]: 0.7 min
- catalepsy descent time [3]: 1.15 min
- catalepsy descent time [4]: 1.55 min
- Time to forepaw release from bar [5]: 3.9 min
- Catalepsy duration (time to release forepaw from bar) [6]: 3.87 min
- inhibition (INH) [7]: 45.4%

Structure (SMILES): CCn1c(=S)sc2c(NC(=O)Nc3ccccc3Cl)ncnc21
- Catalepsy time (forepaw descent time) [1]: 2.3 min
- descent time [2]: 2.12 min
- catalepsy descent time [3]: 2.18 min
- catalepsy descent time [4]: 2.62 min
- Time to forepaw release from bar [5]: 3.27 min
- Catalepsy duration (time to release forepaw from bar) [6]: 3.15 min
- inhibition (INH) [7]: 58.4%

Structure (SMILES): O=C(Nc1ccccc1[N+](=O)[O-])Nc1ncnc2c1sc(=S)n2-c1ccccc1
- Catalepsy time (forepaw descent time) [1]: 1.05 min
- descent time [2]: 0.917 min
- catalepsy descent time [3]: 2.02 min
- catalepsy descent time [4]: 2.25 min
- Time to forepaw release from bar [5]: 2.93 min
- Catalepsy duration (time to release forepaw from bar) [6]: 2.95 min
- inhibition (INH) [7]: 44.8%

Structure (SMILES): COc1ccc(NC(=O)Nc2ncnc3c2sc(=S)n3-c2ccccc2)cc1
- Catalepsy time (forepaw descent time) [1]: 1.53 min
- descent time [2]: 0.95 min
- catalepsy descent time [3]: 1.67 min
- catalepsy descent time [4]: 2.25 min
- Time to forepaw release from bar [5]: 2.08 min
- Catalepsy duration (time to release forepaw from bar) [6]: 2.15 min
- inhibition (INH) [7]: 39%

Structure (SMILES): CCn1c(=S)sc2c(NC(=S)Nc3ccc(OC)cc3)ncnc21
- Catalepsy time (forepaw descent time) [1]: 0.717 min
- descent time [2]: 0.433 min
- catalepsy descent time [3]: 1.53 min
- catalepsy descent time [4]: 1.9 min
- Time to forepaw release from bar [5]: 2.1 min
- Catalepsy duration (time to release forepaw from bar) [6]: 2.23 min
- inhibition (INH) [7]: 32.3%

Structure (SMILES): CCn1c(=S)sc2c(NC(=O)Nc3ccccc3)ncnc21
- Catalepsy time (forepaw descent time) [1]: 2.03 min
- descent time [2]: 0.817 min
- catalepsy descent time [3]: 2.12 min
- catalepsy descent time [4]: 2.4 min
- Time to forepaw release from bar [5]: 2.22 min
- Catalepsy duration (time to release forepaw from bar) [6]: 3.32 min
- inhibition (INH) [7]: 47.8%

Structure (SMILES): O=C(Nc1ccccc1Cl)Nc1ncnc2c1sc(=S)n2-c1ccccc1
- Catalepsy time (forepaw descent time) [1]: 1.97 min
- descent time [2]: 1.27 min
- catalepsy descent time [3]: 2.4 min
- catalepsy descent time [4]: 2.78 min
- Time to forepaw release from bar [5]: 2.92 min
- Catalepsy duration (time to release forepaw from bar) [6]: 2.9 min
- inhibition (INH) [7]: 53%

Structure (SMILES): O=C(CCCN1CCC(O)(c2ccc(Cl)cc2)CC1)c1ccc(F)cc1 [HALOPERIDOL]
- Catalepsy time (forepaw descent time) [1]: 3.73 min
- descent time [2]: 3.05 min
- catalepsy descent time [3]: 4.55 min
- catalepsy descent time [4]: 5 min
- Time to forepaw release from bar [5]: 5 min
- Catalepsy duration (time to release forepaw from bar) [6]: 5 min

Structure (SMILES): CCn1c(=S)sc2c(NC(=O)Nc3ccc(F)cc3)ncnc21
- Catalepsy time (forepaw descent time) [1]: 1.65 min
- descent time [2]: 1.1 min
- catalepsy descent time [3]: 1.88 min
- catalepsy descent time [4]: 3.07 min
- Time to forepaw release from bar [5]: 3.12 min
- Catalepsy duration (time to release forepaw from bar) [6]: 3.95 min
- inhibition (INH) [7]: 55.1%

Structure (SMILES): CCn1c(=S)sc2c(NC(=S)Nc3ccccc3)ncnc21
- Catalepsy time (forepaw descent time) [1]: 1.92 min
- descent time [2]: 1.22 min
- catalepsy descent time [3]: 2.32 min
- catalepsy descent time [4]: 2.33 min
- Time to forepaw release from bar [5]: 2.87 min
- Catalepsy duration (time to release forepaw from bar) [6]: 2.85 min
- inhibition (INH) [7]: 50.1%

Structure (SMILES): O=C(Nc1ccc(F)cc1)Nc1ncnc2c1sc(=S)n2-c1ccccc1
- Catalepsy time (forepaw descent time) [1]: 1.9 min
- descent time [2]: 1.42 min
- catalepsy descent time [3]: 1.92 min
- catalepsy descent time [4]: 2.63 min
- Time to forepaw release from bar [5]: 2.55 min
- Catalepsy duration (time to release forepaw from bar) [6]: 3.8 min
- inhibition (INH) [7]: 52.9%

Structure (SMILES): Fc1ccccc1NC(=S)Nc1ncnc2c1sc(=S)n2-c1ccccc1
- Catalepsy time (forepaw descent time) [1]: 1.65 min
- descent time [2]: 1.3 min
- catalepsy descent time [3]: 2.37 min
- catalepsy descent time [4]: 2.67 min
- Time to forepaw release from bar [5]: 3.47 min
- Catalepsy duration (time to release forepaw from bar) [6]: 4.28 min
- inhibition (INH) [7]: 58.8%
